High-throughput results as filed in PubChem BioAssay.
A selection: hits, their analogues and other compounds. The true share with any hit is near 3.4%.
LANA-H2B inh: blocks KSHV LANA binding to histone H2A/H2B; Q9QR71; cell-free LANA-H2A/H2B peptide, fluorescence polarization; inhibition, % (concentration not given with the values); 0.6% of 320,000 active; in the data active means inhibition mostly above about 10%, no sharp cut-off; inactive means mostly below about 6.7%
TAAR1 agonist: agonists of human TAAR1 | Q96RJ0 | CHO RD-HGA16 TAAR1, Fluo-8 calcium fluorescence; vehicle wells 0%, saturating PEA agonist 100% | activation, % at 3 µM | 0.99% of 360,000 active;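 active means activation above the mean activation of all test compounds in the run plus 3 SD, cut at about 38% in these data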
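Benchmarks: low control DMSO, high control PEA (EC100); System: CHO RD-HGA16 cells carrying human TAAR1 plus Gα16; Detection: Fluo-8 fluorescence, 5 s baseline then 140 s kinetic read; Schedule: 17-24 h plating, Fluo-8 75 min 37 °C, 30 min RT; Read-out basis: % activation from peak over basal fluorescence ratio, DMSO-to-PEA scaled.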
TAAR1 antagonist: antagonists of human TAAR1; Q96RJ0; CHO RD-HGA16 TAAR1, Fluo-8 calcium fluorescence, antagonist; inhibition, % at 3 µM; 1.5% of 360,000 active; AID 624466;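 active means inhibition above a per-plate cutoff, the mean inhibition of test compounds on that plate plus 3 SD, cut at about 49% in these data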;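 further: 0% = DMSO plus EC80 beta-PEA response and 100% = DMSO alone without agonist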
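Assay system: RD-HGA16 CHO cells with stable hTAAR1 and Gα16 / Reagent: EC80 β-phenethylamine stimulus / Doses: 3 µM, single point / Timing: dye loading 75 min at 37 °C, then 30 min room temperature / Measured by: Fluo-8 intracellular calcium dye fluorescence, real-time kinetic reads / Controls: vehicle wells and EC80 agonist wells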
TRPML3 ag: activates the human TRPML3 channel; Q8TDD5; activation, % at 3 µM; 0.29% of 220,000 active; HEK293 TRPML3-YFP, Fluo-8 calcium fluorescence; 100% = the carbachol control signal;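 active means activation above its plate's cutoff, the mean activation of the plate's test wells plus 3 SD, cut at about 12% in these data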;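 further: 0% = DMSO only wells and 100% = carbachol wells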
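Test system: HEK293 cells stably carrying human TRPML3-YFP; Doses: single dose, 3 µM final nominal compound, 0.3% DMSO final; Schedule: dye loading 1 h 37 °C then 30 min ambient, 125 s read; Technique: Fluo-8 calcium fluorescence; Benchmarks: high control carbachol 87 µM, low control DMSO.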
TRPN1 ag: zebrafish TRPN1 (NompC) channel agonism; HEK293 zebrafish TRPN1-YFP, Fluo-8 calcium fluorescence; 100% = response to 87 µM carbachol; 0.18% of 220,000 active; AID 1424; activation, % at 3 µM;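 active means activation above its plate's cutoff, the mean activation of test wells on that plate plus 3 SD, cut at about 19% in these data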;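 further: 0% = DMSO alone and 100% = 87 µM carbachol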
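Assay system: Zebrafish TRPN1-YFP in HEK293 cells | Incubation: Dye loading 1 h at 37 °C, then 30 min room temperature | Measured by: Kinetic Fluo-8 fluorescence, ex 470-495, em 515-575 nm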
GPR7 antag: human neuropeptides B/W receptor 1 antagonism. P48145. 1.1% of 290,000 active. GPR7-expressing cells, fluorescence antagonist assay. inhibition, % at 4.4 µM; in the data active means inhibition above about 16%, passing the limit was not always enough;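 further: cells stimulated with the agonist NPW; 0% = agonist with vehicle and 100% = vehicle without agonist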
TAAR1 ag confirm: human TAAR1 agonism, confirmed; shares compounds with TAAR1 agonist; CHO RD-HGA16 TAAR1, Fluo-8 calcium fluorescence; scaled: DMSO 0%, maximal phenethylamine 100%; activation, % at 3 µM; 82% of 2,400 active; AID 651783;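 active means activation above a cutoff set at the run's mean compound activation plus 3 SD, cut at about 39% in these data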
Ga16 ag counter: nonselective agonism, TAAR1 counter-screen | shares compounds with TAAR1 agonist | CHO-Ga16 parental, Fluo-8 calcium fluorescence; normalized to maximal ATP response, DMSO zero | activation, % at 3 µM | 50% of 2,400 active;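 active means activation above the run cutoff, the mean activation over all tested wells plus 3 SD, cut at about 12% in these data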;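 further: 0% = DMSO wells and 100% = maximal ATP response on the peak over basal ratio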
TAAR1 desens: counter-screen for human TAAR1 agonists: agonists that desensitize TAAR1; 46% of 2,400 active; AID 651951; inhibition, % at 3 µM; shares compounds with TAAR1 agonist; CHO RD-HGA16 hTAAR1, Fluo-8 calcium, beta-PEA response inhibition;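 active means inhibition above the run cutoff, the mean inhibition of all test compounds plus 3 SD, cut at about 49% in these data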;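 further: beta-PEA stimulus applied at its EC80; loss of beta-PEA calcium signal after compound pretreatment read as receptor desensitization; 0% = DMSO with beta-PEA at EC80 and 100% = DMSO alone without agonist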
Ga16 nonsel ant: nonselective Ga16 antagonism, counter-screen. shares compounds with TAAR1 agonist. CHO-Ga16 ATP-induced calcium, Fluo-8 fluorescence. inhibition, % at 3 µM. 39% of 2,400 active. AID 651952;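 active means inhibition above the plate's mean compound inhibition plus 3 SD, computed per plate, cut at about 22% in these data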;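 further: 0% = EC80 ATP with DMSO and 100% = DMSO wells without ATP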
* = called active by the depositor; · = no result given.

SMILES	LANA-H2B inh	TAAR1 agonist	TAAR1 antagonist	TRPML3 ag	TRPN1 ag	GPR7 antag	TAAR1 ag confirm	Ga16 ag counter	TAAR1 desens	Ga16 nonsel ant
CC1=C(C(=O)OCc2ccccc2)C(c2ccc(-c3ccccc3)cc2)NC(=O)N1CCCCCC(=O)O (centres undefined)	2	95*	92*	0	1	-1	-1	9	14	29*
COC(=O)c1ccc(NC2CC(=O)N(c3ccccc3C)C2=O)cc1 (centres undefined)	3	9	4	0	0	-3	·	·	·	·
COC(=O)Cc1nnn2c1[C@H](C)[C@@H](OC)c1ccc(C(F)(F)F)cc1-2	·	1	0	·	·	·	·	·	·	·
C#CCOC(=O)CCC(=O)NCCc1ccccc1	3	63*	77*	0	1	0	84*	4	97*	11
COC(=O)[C@]12C[C@H](CC(=O)NCCCCc3ccccc3)C(=O)N(CCC3=CCCCC3)C1=C[C@H](COCc1ccccc1)O[C@@H]2C	·	2	-10	·	·	·	·	·	·	·
COCCOC(=O)N1CCCCC1c1cc(C(=O)Nc2cccc3c2CCCC3)no1 (centres undefined)	·	6	-11	·	·	·	·	·	·	·
O=C1/C(=C\c2cccc(O)c2O)SC(=S)N1Cc1ccccc1	0	50*	-17	·	·	-5	21	18*	22	29*
C=CCn1c(SCC(=O)N(CC)c2c(N)n(Cc3ccccc3)c(=O)[nH]c2=O)nnc1-c1ccccc1OC	·	877*	-1	·	·	·	5	2	-5	1
Cc1cc(C)c(NC(=O)CC(C)(C)C)c(Cl)c1	2	9	-5	0	0	-4	·	·	·	·
CCOC(=O)c1cnn(-c2nc(SC)nc3sc4c(c23)CCCC4)c1N	3	85*	84*	1	-1	-3	13	15*	31	40*
FC(F)(F)c1cc(Cl)c2nc(-c3ccccc3)c(Cc3cccc(Cl)c3)n2c1	·	0	-12	·	·	·	·	·	·	·
CCc1ccc(Nc2cc(=O)n(C3CCCCC3)c(=O)[nH]2)cc1	4	79*	44	7	8	-2	108*	50*	81*	32*
C=CC[C@@H](CC(=O)N[C@H](CO)Cc1ccccc1)C(=O)N[C@@H](COC(=O)[C@@H](CC=C)CC(=O)OC(C)(C)C)Cc1c[nH]c2ccccc12	-1	9	33	·	·	·	·	·	·	·
COc1ccc(C(=O)c2[nH]c(N)c(C(=O)c3c[nH]c4ccccc34)c2-c2ccc(OC)cc2)cc1	·	3	-14	·	·	·	·	·	·	·
CC(C)OC(=O)CN1C(=O)S/C(=C/c2ccc(N3CCCCC3)o2)C1=O	-11	63*	65*	1	0	3	53*	55*	59*	64*
COCOCCn1cc(CN2CCS(=O)(=O)N(Cc3ccc(-c4ccc(OC)cc4)cc3)C(C(C)C)C2=O)nn1 (centres undefined)	·	1	3	·	·	·	·	·	·	·
Cc1ccc(NC(=O)COC(=O)CCCC2=NS(=O)(=O)c3ccccc3N2)cc1C	0	14	18	·	·	-7	·	·	·	·
CCOc1ccc(NS(=O)(=O)c2ccc(C(=O)N3CCCC(C)C3)cc2)cc1 (centres undefined)	0	114*	79*	·	·	·	121*	80*	84*	55*
c1ccc([C@H]2CNCCN2CCc2cccc3ccccc23)cc1	9	54*	24	·	·	·	76*	20*	53*	24*
COc1ccc(OC)c(CN2CCN(C(=O)CN3C(=O)NC4(CCCC4)C3=O)CC2)c1	-2	0	2	·	·	·	·	·	·	·
CC1CCCN(c2c([N+](=O)[O-])c(=O)oc3ccccc23)C1 (centres undefined)	-1	·	·	0	1	2	·	4	·	4
